Consider 29 compounds from ChEMBL document CHEMBL4680101, “Discovery and Optimization of Allosteric Inhibitors of Mutant Isocitrate Dehydrogenase 1 (R132H IDH1) Displaying Activity in Human Acute Myeloid Leukemia Cells” (J Med Chem, 2016).

The IC50 is the concentration that gives 50% inhibition.

For test [1], the target named is Isocitrate dehydrogenase [NADP] cytoplasmic (Homo sapiens, UniProt O75874). As to the kind of experiment: Inhibition of wild type IDH1 (unknown origin) using alpha-ketoglutarate and NADPH incubated for 30 mins by fluorescence based assay.
Isocitrate dehydrogenase [NADP] cytoplasmic (Homo sapiens, UniProt O75874), sequence (O75874 whole entry): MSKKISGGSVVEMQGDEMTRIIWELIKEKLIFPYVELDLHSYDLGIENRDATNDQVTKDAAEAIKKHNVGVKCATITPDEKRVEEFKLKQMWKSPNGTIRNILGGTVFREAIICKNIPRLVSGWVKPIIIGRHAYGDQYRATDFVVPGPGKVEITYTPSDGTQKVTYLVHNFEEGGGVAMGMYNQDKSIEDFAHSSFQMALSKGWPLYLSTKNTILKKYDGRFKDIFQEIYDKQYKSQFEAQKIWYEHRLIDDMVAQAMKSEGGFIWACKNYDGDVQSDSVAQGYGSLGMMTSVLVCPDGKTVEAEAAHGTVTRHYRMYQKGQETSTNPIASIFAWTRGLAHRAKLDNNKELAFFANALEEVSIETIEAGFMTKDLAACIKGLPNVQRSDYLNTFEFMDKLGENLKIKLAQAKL
Test [2] deals with T1, Isocitrate dehydrogenase [NADP] cytoplasmic (Homo sapiens, UniProt O75874, R132H). Briefly: Inhibition of IDH1 R132H mutant (unknown origin) using alpha-ketoglutarate and NADPH incubated for 60 mins by fluorescence based assay.
T1 sequence (O75874 2-414 R132H limits assumed): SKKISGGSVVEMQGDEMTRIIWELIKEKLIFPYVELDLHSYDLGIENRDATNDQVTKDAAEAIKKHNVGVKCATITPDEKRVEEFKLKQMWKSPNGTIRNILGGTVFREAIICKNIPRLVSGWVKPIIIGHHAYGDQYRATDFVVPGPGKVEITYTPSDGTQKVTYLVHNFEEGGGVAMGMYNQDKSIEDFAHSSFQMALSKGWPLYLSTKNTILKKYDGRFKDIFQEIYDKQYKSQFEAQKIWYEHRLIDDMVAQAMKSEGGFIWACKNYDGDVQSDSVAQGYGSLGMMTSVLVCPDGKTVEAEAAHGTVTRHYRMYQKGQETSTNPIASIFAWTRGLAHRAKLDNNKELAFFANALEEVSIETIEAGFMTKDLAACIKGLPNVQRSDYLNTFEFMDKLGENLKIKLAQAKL
Test [3] deals with T1, Isocitrate dehydrogenase [NADP] cytoplasmic. Briefly: Allosteric inhibition of IDH1 R132H mutant (unknown origin) expressed in HEK293T cells assessed as reduction in 2-HG production incubated for 48 hrs by LC-MS/MS analysis. In kind it is cell-based. The method in brief:
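HEK293T cells reverse-transfected with pcDNA3.1 IDH1 R132H (Lipofectamine 2000), 6 h at 37 °C in 1% FBS plating medium, then assay medium. Compound added in DMSO (0.15% final), 48 h at 37 °C. Medium 2-HG quantified by HILIC LC-MS/MS with D3-2-HG internal standard, normalised to Hoechst nuclear count. Mean of two biological replicates.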

Test [4] concerns HeLa. As to the kind of experiment: Cytotoxicity in human HeLa cells. In kind it is cell-based.

Each structure is given as a SMILES string. Values joined by “and” are separate entries in the source; they are usually repeats but may differ in a detail not shown here. Identical values can stand only once. Active and inactive are the calls of the source. No cut-off for these calls is given here.

With `CC(C)CCSc1nc(N2C[C@@H]3[C@H](C2)[C@H]3C(=O)O)ccc1C(=O)NC1C2CC3CC1CC(O)(C3)C2` (some centres undefined), the inhibition result in test [1] is “inactive”. In addition, the IC50 in test [2] is 1.63 µM and 1.4 µM.

For the compound `CC(C)CCSc1nc(N2CCC[C@@H](CC(=O)O)C2)ccc1C(=O)NC1C2CC3CC1CC(O)(C3)C2` (some centres undefined), in test [1], the inhibition entry is “inactive”. Also, in test [2], the IC50 is 10.1 µM and 7.6 µM. Turning to `O=C(O)C[C@H]1CCN(c2ccc(C(=O)NC3C4CC5CC3CC(O)(C5)C4)c(SC3CCCCC3)n2)C1` (some centres undefined), the inhibition entry in test [1] is “inactive”. The IC50 in test [2] is 2.3 µM and 2.2 µM. For the compound `O=C(O)C[C@@H]1CCCN(c2ccc(C(=O)NC3CCCCC3)c(OCc3ccccc3F)n2)C1`, the IC50 was 16 µM in test [3], above 30 µM in test [4] and 5.6 µM in test [2]. Regarding `CC(C)CCOc1nc(N2CCC[C@@H](CC(=O)O)C2)ccc1C(=O)NC1C2CC3CC1CC(O)(C3)C2` (some centres undefined), the IC50 is 8.5 µM in test [3], above 30 µM in test [4] and 1.3 µM in test [2].

Regarding `COc1nc(N2CCC[C@@H](CC(=O)O)C2)ccc1C(=O)NC1CCCCC1`, the figures for the IC50 in test [3], in test [4] and in test [2] were above 30 µM, above 30 µM and above 50 µM, respectively. Consider `O=C(NC1C2CC3CC1CC(O)(C3)C2)c1ccc(N2C[C@@H]3[C@H](C2)[C@H]3C(=O)O)nc1SC1CCCC1` (some centres undefined), for which the inhibition entry in test [1] was “inactive”. For the same compound, in test [2], the IC50 is 3 µM and 1.6 µM.

In the case of `CC(C)CC(C)Oc1nc(N2CCC[C@@H](CC(=O)O)C2)ccc1C(=O)NC1CCCCC1` (some centres undefined), the IC50 in test [2] was found to be 12 µM. Take `CC(C)CCOc1nc(N2C[C@@H]3[C@H](C2)[C@H]3C(=O)O)ccc1C(=O)Nc1cccc(B(O)O)c1`: in test [2], half-maximal inhibition (IC50) required 4.6 µM. In test [2], `CC(C)CCOc1nc(N2C[C@@H]3[C@H](C2)[C@H]3C(=O)O)ccc1C(=O)NC1CCCCC1` gave an IC50 of 7.9 µM.

The compound `CC(C)CCOc1nc(N2C[C@@H]3[C@H](C2)[C@H]3C(=O)O)ccc1C(=O)NC1CCCCCC1` registered an IC50 in test [2] of 3.9 µM. For `O=C(O)C[C@@H]1CCCN(c2ccc(C(=O)NC3C4CC5CC3CC(O)(C5)C4)c(OCc3ccccc3Cl)n2)C1` (some centres undefined), the midpoint of inhibition in test [2], the IC50, lay at 2.3 µM.

`CCC(C)Oc1nc(N2CCC[C@@H](CC(=O)O)C2)ccc1C(=O)NC1CCCCC1` (some centres undefined) displayed an IC50 in test [2] above 50 µM. In test [2], `CC1(C)CC(Oc2nc(N3CCC[C@@H](CC(=O)O)C3)ccc2C(=O)NC2CCCCC2)C1` had an IC50 of 7.2 µM. Still for that read-out and setting: to `CC(C)CCOc1nc(N2CCC[C@@H](CC(=O)O)C2)ccc1C(=O)NC1CCCCC1` belongs 6.4 µM; to `CC(C)CCOc1nc(N2C[C@@H]3[C@H](C2)[C@H]3C(=O)O)ccc1C(=O)N[C@H](C)c1ccccc1`, 5.4 µM.

In test [2], `CC(C)CCOc1nc(N2C[C@@H]3[C@H](C2)[C@H]3C(=O)O)ccc1C(=O)NC[C@@H](O)c1ccccc1` yielded an IC50 of 3.1 µM. Compound `Cc1ccccc1CNc1nc(N2CCC[C@@H](CC(=O)O)C2)ccc1C(=O)NC1CCCCC1` came in with an IC50 in test [2] above 50 µM. Same read-out and setting: to `O=C(O)C[C@@H]1CCCN(c2ccc(C(=O)NC3CCCCC3)c(OCCC3CC3)n2)C1` belongs 8 µM; to `CC(C)CCOc1nc(-c2ccc(C(=O)O)cc2)ccc1C(=O)NC1C2CC3CC1CC(O)(C3)C2` (centres undefined), 3 µM; to `CC(C)CCSc1nc(N2CCC[C@@H](CC(=O)O)C2)ccc1C(=O)NC1CCCCC1`, 10 µM. For `CC(C)CCOc1nc(Nc2csc(C(=O)O)n2)ccc1C(=O)NC1C2CC3CC1CC(O)(C3)C2` (centres undefined), in test [2], the midpoint of inhibition, the IC50, lay at 0.81 µM.

For `C[C@H](Oc1nc(N2CCC[C@@H](CC(=O)O)C2)ccc1C(=O)NC1CCCCC1)c1ccccc1`, the IC50 in test [2] amounted to 11 µM. In test [2], `CC(C)CCOc1nc(N2C[C@@H]3[C@H](C2)[C@H]3C(=O)O)ccc1C(=O)Nc1ccc(O)cc1` registered an IC50 of 5 µM. In test [2], `COc1cccc(COc2nc(N3CCC[C@@H](CC(=O)O)C3)ccc2C(=O)NC2CCCCC2)c1` displayed an IC50 of 12 µM. Take `Cc1ccccc1COc1nc(N2C[C@@H]3[C@H](C2)[C@H]3C(=O)O)ccc1C(=O)NC1C2CC3CC1CC(O)(C3)C2` (some centres undefined): half-maximal inhibition in test [2] (IC50) required 4.5 µM. On to `Cc1cccc(COc2nc(N3CCC[C@@H](CC(=O)O)C3)ccc2C(=O)NC2CCCCC2)c1`, for which the midpoint of inhibition in test [2], the IC50, lay at 4.6 µM.

In the case of `CC(C)CCOc1nc(N2C[C@@H]3[C@H](C2)[C@H]3C(=O)O)ccc1C(=O)N[C@@H](CO)c1ccccc1`, the IC50 in test [2] came out at 5.6 µM.

In turn, `CC(C)CCOc1nc(N2C[C@@H]3[C@H](C2)[C@H]3C(=O)O)ccc1C(=O)NCc1ccc(O)cc1` had an IC50 in test [2] of 6.6 µM.
